{"data": "Published values from different studies", "note": "Protocols differ between the studies behind these lines."}
{"SMILES": "CCOC(=O)c1c(NC(=O)c2ccccc2)sc2c1CCN(CC)C2", "organism": "Mycobacterium tuberculosis", "assay": "microbial growth, resazurin", "system": "H37RV", "measurement": "MIC", "result": "279 µM"}
{"SMILES": "O=C1NN=C(N=Cc2ccc(O)cc2O)C1=NNn1c(-c2ccccc2)nc2ccccc2c1=O", "organism": "Monascus purpureus", "assay": "microbial growth, broth dilution", "measurement": "MIC", "result": "53.5 µM"}
{"SMILES": "Cc1cc2nc(C(=O)N3CCOCC3)cc(-c3ccccc3Cl)c2c(C)c1-c1ccncc1", "organism": "Mycobacterium tuberculosis", "assay": "microbial growth", "system": "H37RV", "measurement": "MIC90", "result": "15 µM"}
{"SMILES": "CC1=NN(CNc2ccc(C(=O)O)cc2)C(=O)C1=NNn1c(-c2ccccc2)nc2ccccc2c1=O", "organism": "Monascus purpureus", "assay": "microbial growth, broth dilution", "measurement": "MIC", "result": "101 µM"}
{"SMILES": "CCOC(=O)c1c(NC(=O)c2c(F)c(F)c(F)c(F)c2F)sc2c1CCN(C(=O)OC(C)(C)C)C2", "organism": "Mycobacterium tuberculosis", "assay": "microbial growth, resazurin", "system": "H37RV", "conditions": "7 days", "measurement": "MIC", "result": "> 100 µM"}
{"SMILES": "c1ccc2c(N3CCCCC3)nc(-c3ccncn3)nc2c1", "organism": "Trypanosoma cruzi", "assay": "parasite growth, imaging", "system": "U2OS", "conditions": "intracellular, amastigote", "measurement": "IC50", "result": "32.4 µM"}
{"SMILES": "O=[N+]([O-])c1ccc(-c2nc3cccc(O)c3[nH]2)o1", "organism": "Staphylococcus haemolyticus", "assay": "microbial killing", "measurement": "MBC", "result": "0.5 µg/mL"}
{"SMILES": "O=C1NN=C(N=Cc2ccc(O)c(O)c2)C1=NNn1c(-c2ccccc2)nc2ccccc2c1=O", "organism": "Monascus purpureus", "assay": "microbial growth, broth dilution", "measurement": "MIC", "result": "53.5 µM"}
{"SMILES": "c1ccc(-c2nc(N3CCCC3)c3ccccc3n2)nc1", "organism": "Trypanosoma cruzi", "assay": "parasite growth, imaging", "system": "U2OS", "conditions": "intracellular, amastigote", "measurement": "IC50", "result": "3.1 µM"}
{"SMILES": "O=C(O)c1cn(C2CC2)c2cc(N3CCNCC3)c(F)cc2c1=O", "organism": "Monascus purpureus", "assay": "microbial growth, broth dilution", "measurement": "MIC", "result": "6.25 µM"}
{"SMILES": "c1ccc(-c2nc(N3CCC(c4ccccn4)C3)c3ccccc3n2)nc1 (centres unmarked)", "organism": "Trypanosoma cruzi", "assay": "parasite growth, imaging", "system": "U2OS", "conditions": "intracellular, amastigote", "measurement": "IC50", "result": "1.2 µM"}
{"SMILES": "CCN1CCc2c(sc(N)c2C(=O)O)C1", "organism": "Mycobacterium tuberculosis", "assay": "microbial growth, resazurin", "system": "H37RV", "measurement": "MIC", "result": "> 400 µM"}
{"SMILES": "Nc1nc(O)c2ncn(COC(CO)CO)c2n1", "organism": "Human betaherpesvirus 5", "assay": "cytopathic effect", "system": "AD169", "measurement": "IC50", "result": "0.9 µM"}
{"SMILES": "c1ccc2c(N3CCCCC3)nc(-n3cccn3)nc2c1", "organism": "Trypanosoma cruzi", "assay": "parasite growth, imaging", "system": "U2OS", "conditions": "intracellular, amastigote", "measurement": "IC50", "result": "8.96 µM"}
{"SMILES": "O=C(N[C@@H](Cc1ccccc1)C(=O)c1cc(-c2ccccc2)no1)[C@H](Cc1ccccc1)NC(=O)N1CCOCC1 (mixture of isomers)", "organism": "Trypanosoma cruzi", "assay": "parasite growth", "system": "TULAHUEN", "conditions": "intracellular, amastigote", "measurement": "IC50", "result": "28 µM"}
{"SMILES": "COc1ccccc1CNC(=O)c1cc(-c2ccccc2)sc1N", "organism": "Mycobacterium tuberculosis", "assay": "microbial growth, resazurin", "system": "H37RV", "measurement": "MIC", "result": "> 200 µM"}
{"SMILES": "Cc1ccc2nc(-c3ccc(Cl)cc3)cn2c1", "organism": "Trypanosoma cruzi", "assay": "parasite growth", "system": "TULAHUEN", "conditions": "6 days, intracellular, amastigote", "measurement": "EC90", "result": "> 5 µM"}
{"SMILES": "CC(C)(Nc1nc(-c2ccccn2)nc2ccccc12)c1ccccn1", "organism": "Trypanosoma cruzi", "assay": "parasite growth, imaging", "system": "U2OS", "conditions": "intracellular, amastigote", "measurement": "IC50", "result": "1.4 µM"}
{"SMILES": "CCOC(=O)c1cc(-c2ccccc2)sc1NC(=O)c1cc(C(F)(F)F)cc(C(F)(F)F)c1", "organism": "Mycobacterium tuberculosis", "assay": "microbial growth, resazurin", "system": "H37RV", "measurement": "MIC", "result": "> 200 µM"}
{"SMILES": "NC(=O)c1cccc(-c2nc(N3CCC(c4ccccn4)C3)c3ccccc3n2)c1 (centres unmarked)", "organism": "Trypanosoma cruzi", "assay": "parasite growth, imaging", "system": "U2OS", "conditions": "intracellular, amastigote", "measurement": "IC50", "result": "9.33 µM"}
{"SMILES": "CCOC(=O)c1c(NC(=O)c2c(F)c(F)c(F)c(F)c2F)sc2c1CCCC2", "organism": "Mycobacterium tuberculosis", "assay": "microbial growth, resazurin", "system": "H37RV", "measurement": "IC50", "result": "13 µM"}
{"SMILES": "c1ccc(C2CCN(c3nc(-c4ccn[nH]4)nc4ccccc34)C2)nc1 (centres unmarked)", "organism": "Trypanosoma cruzi", "assay": "parasite growth, imaging", "system": "U2OS", "conditions": "intracellular, amastigote", "measurement": "IC50", "result": "14.3 µM"}
{"SMILES": "CCCCNC(=O)c1c(N)sc2c1CCN(CC)C2", "organism": "Mycobacterium tuberculosis", "assay": "microbial growth, resazurin", "system": "H37RV", "measurement": "IC50", "result": "> 300 µM"}
